The structures appear in SMILES notation.

One series has as its system MRC5. The experiment in a line: Cytotoxicity against human MRC5 cells assessed as reduction in cell viability after 48 hrs by MTT assay. The series is classed as cell-based. The conditions noted are these: MRC5, 48 h. Put shortly:
(§1)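 Cells seeded at 1 × 10^4 per well, 24 h at 37 °C, 5% CO2, in RPMI-1640 with 10% FBS, penicillin and streptomycin. Compounds were prepared from DMSO stocks (50 mg/mL) and added at 2.5–50.0 μg/mL for 48 h; DMSO controls. MTT read-out; IC50 taken from a sigmoidal dose–response fit of % viability versus log concentration by nonlinear regression.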
(Tetrazolium dyes change colour on reduction, which living cells bring about.)

In the next series the test system is A-375. The experiment in a line: Cytotoxicity against human A375 cells assessed as reduction in cell viability after 48 hrs by MTT assay. The series is classed as functional, cell-based. The settings on record: for IC50: A-375, 48 h. Put shortly:
as §1

Series [1] has as its system A549. The experiment in a line: Cytotoxicity against human A549 cells assessed as reduction in cell viability after 48 hrs by MTT assay. The series is classed as functional, cell-based. The settings on record: for IC50: A549, 48 h. Put shortly: as §1
The nature of series [2]: Selectivity index, ratio of IC50 for human MRC5 cells to IC50 for human A375 cells. The class given is toxicity. The conditions noted are these: MRC5 cells versus A375 cells, read-out: Ratio IC50. The gist of the method:
(§2)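 Selectivity index is the IC50 in noncancerous MRC5 cells divided by the IC50 in the cancer line.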

A short description of series [3]: Selectivity index, ratio of IC50 for human MRC5 cells to IC50 for human A549 cells. The class given is toxicity. The settings on record: MRC5 cells versus A549 cells, read-out: Ratio IC50. The gist of the method: as §2
The subject of series [4] is A549. The experiment in a line: Induction of apoptosis in human A549 cells assessed as live cells at cytotoxic IC50 after 24 hrs by Annexin V-FITC/propidium iodide staining based flow cytometry (reference value: 96.02%). The series is classed as functional.
Series [5] relates to A549. As to the kind of experiment: Induction of apoptosis in human A549 cells assessed as early apoptotic cells at cytotoxic IC50 after 24 hrs by Annexin V-FITC/propidium iodide staining based flow cytometry (reference value: 2.25%). The class given is functional.
In series [6] the test system is A549. The experiment in a line: Induction of apoptosis in human A549 cells assessed as late apoptotic cells at cytotoxic IC50 after 24 hrs by Annexin V-FITC/propidium iodide staining based flow cytometry (reference value: 1.02%). The series is classed as functional.
The test system of series [7] is A549. The experiment in a line: Induction of apoptosis in human A549 cells assessed as necrotic cells at cytotoxic IC50 after 24 hrs by Annexin V-FITC/propidium iodide staining based flow cytometry (reference value: 0.71%). The series is classed as functional. (In flow cytometry, cells or beads pass a laser one at a time.)

With `C=C(C)[C@@H]1CC[C@]2(C(=O)O)CC[C@]3(C)[C@H](CC[C@@H]4[C@@]5(C)CC[C@H](O)C(C)(C)[C@@H]5CC[C@]43C)[C@@H]12` [BETULINIC ACID], the values for the IC50 in the series with MRC5, in the series with A-375 and with A549 [1] were 32.8 µM, 43.7 µM and 43.7 µM, respectively. Further, the selectivity ratio in series [2] and in [3] was 0.75 throughout. The Activity amounted to 90.8% in the series on A549 [4], 5.66% in the series on A549 [5], 2.24% with A549 [6] and 1.3% in the series on A549 [7].

`CC1(C)CC[C@]2(C(=O)O)CC[C@]3(C)C(=CC[C@@H]4[C@@]5(C)C[C@@H](OC(=O)/C=C/c6ccc(O)c(O)c6)[C@H](O)C(C)(C)[C@@H]5CC[C@]43C)[C@@H]2C1`: the concentration for half-maximal inhibition (IC50) (as a rule, the concentration that inhibits the measured activity by half) in the series on MRC5 was found to be 7.9 µM; in the series on A-375, 11.8 µM; in the series on A549 [1], 4.7 µM. In addition, the Activity result with A-375 and in the series with A549 [1] was “Dose-dependent effect” in each case. The values for the selectivity ratio in series [2] and in series [3] were 0.67 and 1.66, respectively.

For the compound `C=C(C)[C@@H]1CC[C@]2(C(=O)O)CC[C@]3(CO)[C@H](CC[C@@H]4[C@@]5(C)C[C@@H](OC(=O)/C=C/c6ccc(O)c(O)c6)[C@H](O)C(C)(C)[C@@H]5CC[C@]43C)[C@@H]12`, the IC50 in the series with MRC5 amounted to 18.5 µM; with A-375, 11.5 µM; in the series with A549 [1], 15.4 µM. In addition, the Activity result with A-375 and with A549 [1] was “Dose-dependent effect” in each case. The selectivity ratio amounted to 1.6 in series [2] and 1.2 in [3].

Turning to `C=C(C)[C@@H]1CC[C@]2(C(=O)O)CC[C@]3(COC(=O)/C=C/c4ccc(O)c(O)c4)[C@H](CC[C@@H]4[C@@]5(C)CCC(=O)C(C)(C)[C@@H]5CC[C@]43C)[C@@H]12`, the IC50 in the series with MRC5 was 9.7 µM; with A-375, 7.7 µM; in the series on A549 [1] it was 15.5 µM. The Activity entry in the series on A-375 and with A549 [1] was “Dose-dependent effect” in each case. The selectivity ratio worked out at 1.25 in [2] and 0.63 in [3].

Take `C=C(C)[C@@H]1CC[C@]2(C(=O)O)CC[C@]3(CO)[C@H](CC[C@@H]4[C@@]5(C)C[C@@H](OC(=O)/C=C/c6ccc(O)c(O)c6)[C@H](OC(=O)/C=C/c6ccc(O)cc6)C(C)(C)[C@@H]5CC[C@]43C)[C@@H]12`: the IC50 amounted to 7.8 µM in the series on MRC5, 6.3 µM with A-375 and 6.3 µM in the series on A549 [1]. Moreover, the Activity entry with A-375 and in the series with A549 [1] was “Dose-dependent effect” in each case. For the same compound, the selectivity ratio in series [2] and in series [3] was 1.25 throughout.

For the compound `C=C(C)[C@@H]1CC[C@]2(C(=O)O)CC[C@]3(C)[C@H](CC[C@@H]4[C@@]5(C)C[C@@H](OC(=O)/C=C/c6ccc(O)c(O)c6)[C@H](O)C(C)(C)[C@@H]5CC[C@]43C)[C@@H]12`, the figures for the IC50 with MRC5, in the series with A-375 and in the series with A549 [1] were 7.9 µM, 6.3 µM and 15.8 µM, respectively. Moreover, the Activity entry in the series with A-375 and with A549 [1] was “Dose-dependent effect” each time. Further, the selectivity ratio in [2] came out at 1.25; in series [3], 0.5.

With `C=C(C)[C@@H]1CC[C@]2(C(=O)O)CC[C@]3(CO)[C@H](CC[C@@H]4[C@@]5(C)C[C@@H](OC(=O)/C=C/c6ccc(O)c(O)c6)[C@H](OC(=O)/C=C\c6ccc(O)cc6)C(C)(C)[C@@H]5CC[C@]43C)[C@@H]12`, the IC50 in the series with MRC5 is 10 µM; in the series with A-375, 3.8 µM; in the series with A549 [1], 5 µM. Also, the Activity entry in the series with A-375 is “Dose-dependent effect”; in the series with A549 [1], “Dose-dependent effect”; with A549 [4], 86.87%; in the series on A549 [5], 11.92%; in the series on A549 [6] it was 0.28%; in the series on A549 [7], 0.93%. For the same compound, the selectivity ratio turned out to be 2.66 in [2] and 2 in series [3].

Values taken from ChEMBL document CHEMBL4118023, “Bioactive Pentacyclic Triterpene Ester Derivatives from Alnus viridis ssp. viridis Bark” (J Nat Prod, 2017).
